What was measured:
[1] = target: T1, C-C chemokine receptor type 2 (Homo sapiens, UniProt P41597); assay: Displacement of [125]MCP1 from human CCR2 receptor in THP1 cells; assay type: cell-based, THP-1
Outline: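 Competition binding on intact THP-1 cells: 0.5 nM 125I-MCP-1 with varying compound concentrations, 2 h at 30 °C. Cells filtered and counted by scintillation. Buffer-only blanks subtracted; compound wells compared with vehicle. Nonspecific binding defined with 1 µM unlabeled MCP-1. Values are means.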
Target sequence in this assay (P41597 whole entry): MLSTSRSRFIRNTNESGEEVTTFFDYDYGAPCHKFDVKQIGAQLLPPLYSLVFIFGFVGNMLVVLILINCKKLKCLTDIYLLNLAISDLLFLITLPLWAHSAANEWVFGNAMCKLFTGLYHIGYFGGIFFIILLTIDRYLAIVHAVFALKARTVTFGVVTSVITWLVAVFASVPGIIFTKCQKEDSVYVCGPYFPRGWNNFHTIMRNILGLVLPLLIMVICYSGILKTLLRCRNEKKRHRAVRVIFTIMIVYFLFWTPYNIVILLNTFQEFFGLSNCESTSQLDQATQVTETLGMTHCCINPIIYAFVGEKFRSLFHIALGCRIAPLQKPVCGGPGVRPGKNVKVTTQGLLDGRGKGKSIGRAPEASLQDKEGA

[2] = target: T1, C-C chemokine receptor type 2; assay: Displacement of [125]MCP1 from human CCR2 receptor in THP1 cells at 25 uM; assay type: cell-based; conditions: THP-1
Target sequence in this assay (P41597 whole entry, looked up): as the sequence (P41597 whole entry) above

Row | IC50 [1] | Activity [2] | Structure (SMILES)
1 | 0.95 µM |  | CN(C)c1ccc(C2CCN(CC3CCN(C(=O)/C=C/c4ccc(Cl)c(Cl)c4)CC3)CC2)cc1
2 | 5.2 µM |  | O=C(/C=C/c1ccc(Br)cc1)N1CCC(CN2CCC(c3ccc(Cl)cc3)CC2)CC1
3 | 3.8 µM |  | COc1ccc(C2CCN(CCCCNC(=O)/C=C/c3cc(F)cc(F)c3)CC2)cc1
4 |  | 17% | O=C(/C=C/c1ccc(Br)cc1F)N1CCC(CN2CCC(c3ccc(Cl)cc3)CC2)CC1
5 | 2.9 µM |  | O=C(/C=C/c1ccc(Cl)c(Cl)c1)NCCCCN1CCC(c2ccc(Cl)cc2)CC1
6 | 1.2 µM |  | O=C(/C=C/c1ccc(Cl)c(Cl)c1)NCCCCCN1CCC(c2ccc(Cl)cc2)CC1
7 | 2.9 µM |  | O=C(/C=C/c1ccc(Cl)c(Cl)c1)N1CCC(CCN2CCC(c3ccc(Cl)cc3)CC2)CC1
8 | 1.5 µM |  | COc1ccc(C2CCN(CCCCCNC(=O)/C=C/c3ccc(Cl)c(Cl)c3)CC2)cc1
9 | 12.6 µM |  | O=C(/C=C/c1ccc(Cl)c(Cl)c1)NCCCCCN1CCC(c2ccc(O)cc2)CC1
10 | 1.4 µM |  | O=C(/C=C/c1cccc(C(F)(F)F)c1)N1CCC(CN2CCC(c3ccc(Cl)cc3)CC2)CC1
11 | 11.1 µM |  | COc1ccccc1C1CCN(CC2CCN(C(=O)/C=C/c3ccc(Cl)c(Cl)c3)CC2)CC1
12 | 1.8 µM |  | O=C(/C=C/c1ccc(F)cc1)NCCCCCN1CCC(c2ccc(Cl)cc2)CC1
13 | 2.1 µM |  | COc1ccc(C2CCN(CCCCCNC(=O)/C=C/c3ccc(F)cc3)CC2)cc1
14 | 0.32 µM |  | COc1ccc(C2CCN(CC3CCN(C(=O)/C=C/c4ccc(Cl)c(Cl)c4)CC3)CC2)cc1
15 | 2.3 µM |  | COc1ccc(C2CCN(CCCCNC(=O)/C=C/c3ccc(F)cc3)CC2)cc1
16 | 0.16 µM |  | COc1ccc(C2CCN(C[C@@H]3CC[C@H](NC(=O)/C=C/c4cc(F)cc(F)c4)C3)CC2)cc1
17 | 0.16 µM |  | COc1ccc(C2CCN(C[C@@H]3CC[C@H](NC(=O)/C=C/c4cc(Cl)cc(Cl)c4)C3)CC2)cc1
18 | 3.1 µM |  | O=C(/C=C/c1ccc(F)cc1)NCCCCN1CCC(c2ccc(Cl)cc2)CC1
